The structures appear in SMILES notation.

Usually IC50 stands for the midpoint of a concentration-inhibition curve. Low readings indicate greater potency, high ones weaker potency.

The target in this assay is Protein kinase C (PKC). The assay is described as follows: Inhibition of protein kinase C (PKC) purified from rat brain. In short, it runs like this:
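Mostly purified rat brain PKC, histone kinase assay on ice-set tubes: 3 nM TPA, 8 μg/mL phosphatidylserine, 1 mM EGTA (no calcium), 4% glycerol, 20 mM Tris-Cl pH 7.4. Started with [γ-32P]ATP (20 μM), MgCl2 10 mM, p-nitrophenyl phosphate 5 mM, lysine-rich histone 240 μg/mL; 30 °C, 10 min; radioactivity counted. Compounds 0.16–160 μg/mL, 2.4% DMSO final; duplicate runs averaged.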
`CCCCCCCCCCCCCCCC1(OC)C[N+](C)(C)CCO1.[Br-]` (configuration not stated) showed a concentration for half-maximal inhibition (IC50) of 3.9 µM.
Compound `CCCCCCCCCCCCCCCCCCC1(O)C[N+](C)(C)CCO1.[Br-]` (configuration not stated) returned an IC50 of 6.5 µM.
`CCCCCCCCCCCCC1(O)C[N+](C)(C)CCO1.[Br-]` (configuration not stated) gave an IC50 of 13 µM.
`CCCCCCCCCCCCCC1(O)C[N+](C)(C)CCO1.[Br-]` (configuration not stated): the IC50 was 12 µM.
Turning to `CCCCCCCCCCCCCCC1(O)C[N+](C)(C)CCO1.[Br-]` (configuration not stated), the IC50 was 7.6 µM.
On to `CCCCCCCCCCCCCCCC1(O)C[N+](C)(C)CCO1.[Br-]` (configuration not stated), for which the IC50 came out at 7.3 µM.
Consider `CCCCCCCCCCCCCCCC(=O)C[N+](C)(C)CCCO.[Br-]`, for which the IC50 worked out at 6.9 µM.
Consider `CCCCCCCCCCC1(O)C[N+](C)(C)CCO1.[Br-]` (configuration not stated), for which the IC50 was found to be 170 µM. This IC50 is about 25-fold higher than that of the compound before.
Turning to `CCCCCCCCCCCCCCCCC1(O)C[N+](C)(C)CCO1.[Br-]` (configuration not stated), the IC50 was determined as 7.6 µM.
In the case of `CCCCCCCCCCCCCCCCCC1(O)C[N+](C)(C)CCO1.[Br-]` (configuration not stated), the IC50 was determined as 7.1 µM.
Turning to `CCCCCCCCCCCCCCCC(=O)OC(CC(=O)[O-])C[N+](C)(C)C` (racemic) [Palmitoyl-carnitine], the 50% inhibitory concentration (IC50) stood at 15.8 µM.
`CCCCCCCCCCCCCCC[C@@]1(O)C[N+](C)(C)C[C@@H](CC(=O)[O-])O1` [HEMIACYLCARNITINIUM] displayed an IC50 of 49.6 µM.
